High-throughput results: PubChem BioAssay, Sanford-Burnham Center for Chemical Genomics
CendR NRP1 mod: modulators of CendR peptide binding to human neuropilin-1; O14786; FAM-RPARPAR peptide binding to NRP-1, fluorescence polarization; inhibition, % at 25 µM; 360,000 tested, 0.85% active;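 active = inhibition or corrected inhibition above about 18%, plus a signal ratio from 0.5 to 1.5, limit read from the data, passing the limit was not always enough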
SENP6 inh: inhibitors of human SENP6 protease. Q9GZR1. Recombinant SENP6 catalytic domain, aminoluciferin luminescence. inhibition, % at 10 µM. 330,000 tested, 1.8% active. AID 2599;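 active = inhibition above about 50% at the single tested dose, limit read from the data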
Target sequence (Q9GZR1 628-1112 limits assumed): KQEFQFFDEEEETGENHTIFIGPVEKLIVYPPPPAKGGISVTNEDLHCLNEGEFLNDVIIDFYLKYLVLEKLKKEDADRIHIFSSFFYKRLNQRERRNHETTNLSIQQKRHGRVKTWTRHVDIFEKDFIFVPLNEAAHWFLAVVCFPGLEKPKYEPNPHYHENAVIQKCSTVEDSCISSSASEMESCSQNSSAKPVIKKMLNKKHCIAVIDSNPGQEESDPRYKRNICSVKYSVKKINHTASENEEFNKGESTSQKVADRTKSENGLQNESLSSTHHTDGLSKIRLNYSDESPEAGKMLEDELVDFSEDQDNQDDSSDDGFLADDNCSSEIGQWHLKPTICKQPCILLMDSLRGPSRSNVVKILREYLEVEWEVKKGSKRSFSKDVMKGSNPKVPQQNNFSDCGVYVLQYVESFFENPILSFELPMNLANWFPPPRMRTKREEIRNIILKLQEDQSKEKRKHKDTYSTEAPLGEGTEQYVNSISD
SENP1 inh: blocks the human SENP1 SUMO protease catalytic domain; Q9P0U3; recombinant SENP1 catalytic domain, CyPet-SUMO1-YPet FRET cleavage; inhibition, % at 10 µM; 360,000 tested, 0.21% active;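 active = inhibition at least 30% at 10 µM, raw YFP signal under a set limit, fluorescence ratio 0.5 to 1.5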
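Assay system: hSENP1 catalytic domain, recombinant. Amount: SENP1 enzyme, 20 pM final. Schedule: 50 min reaction, RT, dark. Technique: FRET, CFP and YFP emission. Control set: no-enzyme wells low, DMSO-plus-enzyme wells high control.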
SENP8 block-1: blocks human SENP8 cleavage of Nedd8 substrate. inhibition, % at 20 µM. Q96LD8. AID 602440. 360,000 tested, 0.64% active. recombinant SENP8, Nedd8 substrate fluorescence; in the data active = inhibition mostly above about 40%, no sharp cut-off; inactive = mostly below about 27%
SENP7 inh: blocks the human protease SENP7; 330,000 tested, 1.5% active; Q9BQF6; inhibition, % at 5 µM; recombinant SENP7, Z-RLRGG-aminoluciferin luminescence, 40 min;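 active = inhibition above about 50% at the single test dose, limit read from the data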
SENP8 block-2: inhibitors of human SENP8 protease; Q96LD8; purified SENP8, Z-RLRGG-aminoluciferin cleavage, luminescence; inhibition, % at 10 µM; 330,000 tested, 1.2% active; in the data active = inhibition above about 50%
Each line names hits and unclear results; the compound was inactive in the other large screens. Hits are enriched below; roughly 3.3% of the tested compounds scored in any of these assays.

CCOc1ccc2nc(S(=O)(=O)NC(=O)C3(C)CCN3C(=O)c3cc(C)n(C)n3)sc2c1 (stereo unspecified)	none (no result: SENP6 inh, SENP7 inh, SENP8 block-2)
CN1CCN(c2ccc(NC(=O)c3ccc(Br)o3)cc2)CC1	SENP6 inh 56.9
CC(C)[C@@H]1Cc2[nH]c(=O)[nH]c(=O)c2[C@H](c2ccc(F)cc2)O1	none (no result: SENP6 inh, SENP7 inh, SENP8 block-2)
CC1=C(C(=O)Nc2cc(C(=O)N3CCN(c4ccc(Cl)cc4)CC3)ccc2C)SCCO1	none (no result: SENP6 inh, SENP7 inh, SENP8 block-2)
CCCN(C(=O)CSCc1ccc(Cl)cc1)c1c(N)n(Cc2ccccc2)c(=O)[nH]c1=O	CendR NRP1 mod 27
CC(=O)Nc1cccc(-c2ccnc3c2CC(C)(C(=O)Nc2ccc(C(C)C)cc2)O3)c1 (stereo unspecified)	none (no result: SENP6 inh, SENP7 inh, SENP8 block-2)
NC(=O)c1ccsc1NC(=O)c1cc(=O)c2ccccc2o1	SENP7 inh 65.3
O=C(N/N=C/C=C\c1cccc([N+](=O)[O-])c1)c1ccccn1	CendR NRP1 mod 27.7
CCOc1ccc(NC(=O)CN2C(=O)NC(C)(c3ccc4c(c3)OCCCO4)C2=O)cc1OCC (stereo unspecified)	none (no result: SENP6 inh, SENP7 inh, SENP8 block-2)
CN(C)c1ccc(/C=N/NC(=O)c2cc(=O)[nH]c3ccccc23)cc1	none
CCOc1ccc(NC(=O)C2CC3CCC2C3)cc1 (stereo unspecified)	CendR NRP1 mod 27.5
CC1COc2c3ccccc3nn21 (stereo unspecified)	none (no result: SENP6 inh, SENP7 inh, SENP8 block-2)
COc1ccc(C(NC(=O)C2CCN(CCCOc3ccccc3)CC2)c2cccs2)cc1 (stereo unspecified)	none (no result: SENP6 inh, SENP7 inh, SENP8 block-2)
CNC(=O)Nc1ccccc1C(=O)NCc1ccccc1	CendR NRP1 mod 27
COc1c(OC(C)=O)c(=O)n2c3ccccc3c3ccnc1c32	SENP1 inh 69
COc1ccccc1Cn1c(=S)[nH]c2cc(C(=O)N3CCCC3)ccc2c1=O	CendR NRP1 mod 30.8
Cc1ccccc1S(=O)(=O)Cc1ccc(C(=O)NCc2cccnc2)o1	CendR NRP1 mod 49.0
O=C(COC(=O)c1ccc(F)cc1F)Nc1cc(S(=O)(=O)N2CCOCC2)ccc1Cl	none
CC(=O)Nc1ccc(S(=O)(=O)NC(C)C(=O)NCC(c2ccco2)N(C)C)cc1 (stereo unspecified)	CendR NRP1 mod 26.9
Cc1nc(NC(=O)c2ccccc2)sc1-c1csc(Nc2cccc(F)c2)n1	none (no result: CendR NRP1 mod, SENP1 inh, SENP8 block-1)
NC(=S)N=Nc1c(O)[nH]c2ccccc12	none
CC(=O)c1cccc(NC(=O)c2ccc(-n3cncn3)c3ccoc23)c1	none (no result: SENP6 inh, SENP7 inh, SENP8 block-2)
NC(=S)N=Nc1c(O)[nH]c2c(Br)cc(Br)cc12	SENP8 block-1 52
O=C(/C=C/c1ccccc1)C1C(=O)c2ccccc2C1=O	none
O=C(C(=O)N1CCN(c2ccccc2F)CC1)c1ccccc1	none (no result: SENP6 inh, SENP7 inh, SENP8 block-2)
CN(CC(=O)Nc1cccnc1)S(=O)(=O)c1cc(Cl)ccc1Cl	none
COc1ccc(-c2nn(-c3ccccc3)cc2C=O)cc1[N+](=O)[O-]	none
COc1ccc(/C=N/NC(=O)C(=O)N2CCCC2)cc1	none
CCCCN(C(=O)COC(=O)c1sccc1C)c1c(N)n(CCC)c(=O)[nH]c1=O	none (no result: SENP6 inh, SENP7 inh, SENP8 block-2)
Cc1ccc2nc(-c3ccc(SCC(=O)Nc4ccc5c(c4)OCCO5)nc3)[nH]c2c1	SENP7 inh 51
COc1ccc2nc(NC(=O)CN3CCOCC3)sc2c1	CendR NRP1 mod 21
COc1ccc(C2=CC(=O)C[C@H](c3ccc(Cl)cc3)C2)cn1	none
O=C(NC(=O)c1ccccc1)Nc1ccccn1	SENP6 inh 98.8, SENP7 inh 99.8, SENP8 block-2 93.6
CCOc1cc(CNS(=O)(=O)c2cn(C)cn2)cc(OCC)c1OCC	CendR NRP1 mod 22
COc1cc(-c2ccc(NC(C)=O)c(OC)c2)ccc1NC(C)=O	none
O=C(Nc1ccc2c(c1)CCC2)c1c(F)cccc1Cl	none
N#Cc1c(/N=C\c2ccc(O)c([N+](=O)[O-])c2)sc2c1CCCC2	none
